Converted amounts (≈) assume the structure as drawn.
Tests used:
Format in all cases: functional
[1] = test system: Candida albicans; experiment: Cytotoxicity against clinical isolates of Candida albicans 2323 at MIC after 24 hrs by WST1 assay
Summary of the method: (§1)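 Candida cells were exposed to MIC and sub-MIC levels for 24 h in microplates, then to WST-1/CEC dye for 30 min at 37 °C. Plates were shaken 1 min and the reaction stopped with 1% SDS. Formazan was read at 450 nm. % cytotoxicity = 100 × (cell control − experimental)/cell control. Triplicates, mean ± SD.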

[2] = test system: Candida tropicalis; experiment: Cytotoxicity against clinical isolates of Candida tropicalis 2029 at MIC after 24 hrs by WST1 assay; summary of the method: as §1
[3] = test system: Candida albicans; experiment: Cytotoxicity against clinical isolates of Candida albicans 2779 at 1/4 MIC after 24 hrs by WST1 assay; summary of the method: as §1
[4] = test system: Candida albicans; experiment: Inhibition of ergosterol biosynthesis in Candida albicans ATCC 10261 assessed as ergosterol content at 1/2 MIC after 16 hrs by spectrophotometer analysis; set-up: scale not given: the % may be the effect or the level left
Summary of the method: (§2)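 Cells were pelleted and washed, and wet weight taken. Pellets were saponified in 25% alcoholic KOH at 85 °C for 1 h. Sterols were extracted into n-heptane/water. Ergosterol content is expressed relative to untreated control cells.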

[5] = test system: Candida albicans; experiment: Inhibition of ergosterol biosynthesis in Candida albicans ATCC 10261 assessed as ergosterol content at MIC after 16 hrs by spectrophotometer analysis; set-up: scale not given: the % may be the effect or the level left; summary of the method: as §2
[6] = test system: Candida tropicalis; experiment: Inhibition of ergosterol biosynthesis in Candida tropicalis ATCC 750 assessed as ergosterol content at 1/2 MIC after 16 hrs by spectrophotometer analysis; set-up: scale not given: the % may be the effect or the level left; summary of the method: as §2
[7] = test system: Candida tropicalis; experiment: Inhibition of ergosterol biosynthesis in Candida tropicalis ATCC 750 assessed as ergosterol content at MIC after 16 hrs by spectrophotometer analysis; set-up: scale not given: the % may be the effect or the level left
Summary of the method: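 Cells were harvested, washed, and wet pellet weight recorded. Pellets were saponified in 3 mL 25% alcoholic KOH at 85 °C for 1 h, then sterols extracted into n-heptane. Ergosterol is expressed relative to untreated control cells.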

[8] = test system: Candida albicans; experiment: Inhibition of ergosterol biosynthesis in Candida albicans 2323 assessed as ergosterol content at 1/2 MIC after 16 hrs by spectrophotometer analysis; set-up: scale not given: the % may be the effect or the level left; summary of the method: as §2
[9] = test system: Candida albicans; experiment: Inhibition of ergosterol biosynthesis in Candida albicans 2323 assessed as ergosterol content at MIC after 16 hrs by spectrophotometer analysis; set-up: scale not given: the % may be the effect or the level left; summary of the method: as §2
[10] = test system: Candida albicans; experiment: Inhibition of ergosterol biosynthesis in Candida albicans 2367 assessed as ergosterol content at 1/2 MIC after 16 hrs by spectrophotometer analysis; set-up: scale not given: the % may be the effect or the level left; summary of the method: as §2
[11] = test system: Candida albicans; experiment: Inhibition of ergosterol biosynthesis in Candida albicans 2367 assessed as ergosterol content at MIC after 16 hrs by spectrophotometer analysis; set-up: scale not given: the % may be the effect or the level left; summary of the method: as §2
[12] = test system: Candida albicans; experiment: Inhibition of ergosterol biosynthesis in Candida albicans 2779 assessed as ergosterol content at 1/2 MIC after 16 hrs by spectrophotometer analysis; set-up: scale not given: the % may be the effect or the level left; summary of the method: as §2
[13] = test system: Candida albicans; experiment: Inhibition of ergosterol biosynthesis in Candida albicans 2779 assessed as ergosterol content at MIC after 16 hrs by spectrophotometer analysis; set-up: scale not given: the % may be the effect or the level left; summary of the method: as §2
[14] = test system: Candida tropicalis; experiment: Inhibition of ergosterol biosynthesis in Candida tropicalis 2029 assessed as ergosterol content at 1/2 MIC after 16 hrs by spectrophotometer analysis; set-up: scale not given: the % may be the effect or the level left; summary of the method: as §2
[15] = test system: Candida tropicalis; experiment: Inhibition of ergosterol biosynthesis in Candida tropicalis 2029 assessed as ergosterol content at MIC after 16 hrs by spectrophotometer analysis; set-up: scale not given: the % may be the effect or the level left; summary of the method: as §2
[16] = test system: Candida tropicalis; experiment: Inhibition of ergosterol biosynthesis in Candida tropicalis 2356 assessed as ergosterol content at 1/2 MIC after 16 hrs by spectrophotometer analysis; set-up: scale not given: the % may be the effect or the level left; summary of the method: as §2
[17] = test system: Candida tropicalis; experiment: Inhibition of ergosterol biosynthesis in Candida tropicalis 2356 assessed as ergosterol content at MIC after 16 hrs by spectrophotometer analysis; set-up: scale not given: the % may be the effect or the level left; summary of the method: as §2
[18] = test system: Candida albicans; experiment: Antifungal activity against Candida albicans ATCC 10261 by broth microdilution assay
Summary of the method: (§3)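 CLSI M27-A3 broth microdilution. Compounds diluted to 1 mg/ml in 1% DMSO. Fluconazole (1 mg/ml) served as positive control, 1% DMSO as vehicle control, with media and culture controls. Triplicate at each concentration, repeated thrice. Inocula came from YPDA stocks subcultured in broth for 48 h at 37 °C.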

[19] = test system: Candida tropicalis; experiment: Antifungal activity against Candida tropicalis ATCC 750 by broth microdilution assay; summary of the method: as §3
[20] = test system: Candida albicans; experiment: Antifungal activity against clinical isolates of Candida albicans 2323 by broth microdilution assay; summary of the method: as §3
[21] = test system: Candida albicans; experiment: Antifungal activity against clinical isolates of Candida albicans 2367 by broth microdilution assay; summary of the method: as §3
[22] = test system: Candida albicans; experiment: Antifungal activity against clinical isolates of Candida albicans 2779 by broth microdilution assay; summary of the method: as §3
[23] = test system: Candida tropicalis; experiment: Antifungal activity against clinical isolates of Candida tropicalis 2029 by broth microdilution assay; summary of the method: as §3
[24] = test system: Candida tropicalis; experiment: Antifungal activity against clinical isolates of Candida tropicalis 2356 by broth microdilution assay; summary of the method: as §3
[25] = test system: Candida albicans; experiment: Antifungal activity against Candida albicans ATCC 10261 at half MIC after 48 hrs by disc diffusion assay
Summary of the method: (§4)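 Cells (10^3 cells ml−1) grown in YPD were mixed into molten agar (~40 °C) and poured into 100-mm plates. Filter discs (4 mm) were spotted with 10 µl of compound at 1/2 × MIC, MIC or 2 × MIC. Fluconazole and 1% DMSO were the controls. Plates were incubated at 37 °C for 48 h and inhibition zone diameters recorded in mm.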

[26] = test system: Candida albicans; experiment: Antifungal activity against Candida albicans ATCC 10261 at MIC after 48 hrs by disc diffusion assay; summary of the method: as §4
[27] = test system: Candida albicans; experiment: Antifungal activity against Candida albicans ATCC 10261 at 2 times MIC after 48 hrs by disc diffusion assay; summary of the method: as §4
[28] = test system: Candida tropicalis; experiment: Antifungal activity against Candida tropicalis ATCC 750 at half MIC after 48 hrs by disc diffusion assay; summary of the method: as §4
[29] = test system: Candida tropicalis; experiment: Antifungal activity against Candida tropicalis ATCC 750 at MIC after 48 hrs by disc diffusion assay; summary of the method: as §4
[30] = test system: Candida tropicalis; experiment: Antifungal activity against Candida tropicalis ATCC 750 at 2 times MIC after 48 hrs by disc diffusion assay; summary of the method: as §4
[31] = test system: Candida albicans; experiment: Antifungal activity against clinical isolates of Candida albicans 2323 at half MIC after 48 hrs by disc diffusion assay; summary of the method: as §4
[32] = test system: Candida albicans; experiment: Antifungal activity against clinical isolates of Candida albicans 2323 at MIC after 48 hrs by disc diffusion assay; summary of the method: as §4
[33] = test system: Candida albicans; experiment: Antifungal activity against clinical isolates of Candida albicans 2323 at 2 times MIC after 48 hrs by disc diffusion assay; summary of the method: as §4
[34] = test system: Candida albicans; experiment: Antifungal activity against clinical isolates of Candida albicans 2367 at half MIC after 48 hrs by disc diffusion assay; summary of the method: as §4
[35] = test system: Candida albicans; experiment: Antifungal activity against clinical isolates of Candida albicans 2367 at MIC after 48 hrs by disc diffusion assay; summary of the method: as §4
[36] = test system: Candida albicans; experiment: Antifungal activity against clinical isolates of Candida albicans 2367 at 2 times MIC after 48 hrs by disc diffusion assay; summary of the method: as §4
[37] = test system: Candida albicans; experiment: Antifungal activity against clinical isolates of Candida albicans 2779 at half MIC after 48 hrs by disc diffusion assay; summary of the method: as §4
[38] = test system: Candida albicans; experiment: Antifungal activity against clinical isolates of Candida albicans 2779 at MIC after 48 hrs by disc diffusion assay; summary of the method: as §4
[39] = test system: Candida albicans; experiment: Antifungal activity against clinical isolates of Candida albicans 2779 at 2 times MIC after 48 hrs by disc diffusion assay; summary of the method: as §4
[40] = test system: Candida tropicalis; experiment: Antifungal activity against clinical isolates of Candida tropicalis 2029 at half MIC after 48 hrs by disc diffusion assay; summary of the method: as §4
[41] = test system: Candida tropicalis; experiment: Antifungal activity against clinical isolates of Candida tropicalis 2029 at MIC after 48 hrs by disc diffusion assay; summary of the method: as §4
[42] = test system: Candida tropicalis; experiment: Antifungal activity against clinical isolates of Candida tropicalis 2029 at 2 times MIC after 48 hrs by disc diffusion assay; summary of the method: as §4
[43] = test system: Candida tropicalis; experiment: Antifungal activity against clinical isolates of Candida tropicalis 2356 at half MIC after 48 hrs by disc diffusion assay; summary of the method: as §4
[44] = test system: Candida tropicalis; experiment: Antifungal activity against clinical isolates of Candida tropicalis 2356 at MIC after 48 hrs by disc diffusion assay; summary of the method: as §4
[45] = test system: Candida tropicalis; experiment: Antifungal activity against clinical isolates of Candida tropicalis 2356 at 2 times MIC after 48 hrs by disc diffusion assay; summary of the method: as §4

CCc1ccnc(-c2nccn2Cc2nnc(-c3ccccc3OC(C)=O)o2)c1
Activity [1]: 60.62%
Activity [2]: 60.62%
Activity [3]: 7.31%
Activity [4]: 51%
Activity [5]: 100%
Activity [6]: 47%
Activity [7]: 100%
Activity [8]: 42%
Activity [9]: 91%
Activity [10]: 52%
Activity [11]: 89%
Activity [12]: 52%
Activity [13]: 93%
Activity [14]: 53%
Activity [15]: 87%
Activity [16]: 48%
Activity [17]: 91%
MIC [18]: 2 µg/mL (≈ 5.14 µM)
MIC [19]: 4 µg/mL (≈ 10.3 µM)
MIC [20]: 16 µg/mL (≈ 41.1 µM)
MIC [21]: 8 µg/mL (≈ 20.5 µM)
MIC [22]: 16 µg/mL (≈ 41.1 µM)
MIC [23]: 16 µg/mL (≈ 41.1 µM)
MIC [24]: 32 µg/mL (≈ 82.2 µM)
inhibition zone (IZ) [25]: 5 mm
inhibition zone (IZ) [26]: 11 mm
inhibition zone (IZ) [27]: 16 mm
inhibition zone (IZ) [28]: 3 mm
inhibition zone (IZ) [29]: 9 mm
inhibition zone (IZ) [30]: 14 mm
inhibition zone (IZ) [31]: 2 mm
inhibition zone (IZ) [32]: 6 mm
inhibition zone (IZ) [33]: 11 mm
inhibition zone (IZ) [34]: 3 mm
inhibition zone (IZ) [35]: 8 mm
inhibition zone (IZ) [36]: 12 mm
inhibition zone (IZ) [37]: 3 mm
inhibition zone (IZ) [38]: 11 mm
inhibition zone (IZ) [39]: 13 mm
inhibition zone (IZ) [40]: 1 mm
inhibition zone (IZ) [41]: 5 mm
inhibition zone (IZ) [42]: 10 mm
inhibition zone (IZ) [43]: 2 mm
inhibition zone (IZ) [44]: 6 mm
inhibition zone (IZ) [45]: 11 mm

From ChEMBL document CHEMBL3593207, “Imidazole clubbed 1,3,4-oxadiazole derivatives as potential antifungal agents” (2015)
